Data as given in ChEMBL document CHEMBL1806477, “Discovery of novel imidazo[1,2-a]pyridines as inhibitors of the insulin-like growth factor-1 receptor tyrosine kinase” (Bioorg Med Chem Lett, 2011).
One block for each compound: values may come before it.

Tests used:
[1] = molecular target: T1, Insulin-like growth factor 1 receptor (Homo sapiens, UniProt P08069); experiment: Inhibition of IGF1-induced autophosphorylation of human recombinant IGF1R expressed in mouse fibroblasts by high throughput assay
T1 sequence (P08069 31-736 limits assumed): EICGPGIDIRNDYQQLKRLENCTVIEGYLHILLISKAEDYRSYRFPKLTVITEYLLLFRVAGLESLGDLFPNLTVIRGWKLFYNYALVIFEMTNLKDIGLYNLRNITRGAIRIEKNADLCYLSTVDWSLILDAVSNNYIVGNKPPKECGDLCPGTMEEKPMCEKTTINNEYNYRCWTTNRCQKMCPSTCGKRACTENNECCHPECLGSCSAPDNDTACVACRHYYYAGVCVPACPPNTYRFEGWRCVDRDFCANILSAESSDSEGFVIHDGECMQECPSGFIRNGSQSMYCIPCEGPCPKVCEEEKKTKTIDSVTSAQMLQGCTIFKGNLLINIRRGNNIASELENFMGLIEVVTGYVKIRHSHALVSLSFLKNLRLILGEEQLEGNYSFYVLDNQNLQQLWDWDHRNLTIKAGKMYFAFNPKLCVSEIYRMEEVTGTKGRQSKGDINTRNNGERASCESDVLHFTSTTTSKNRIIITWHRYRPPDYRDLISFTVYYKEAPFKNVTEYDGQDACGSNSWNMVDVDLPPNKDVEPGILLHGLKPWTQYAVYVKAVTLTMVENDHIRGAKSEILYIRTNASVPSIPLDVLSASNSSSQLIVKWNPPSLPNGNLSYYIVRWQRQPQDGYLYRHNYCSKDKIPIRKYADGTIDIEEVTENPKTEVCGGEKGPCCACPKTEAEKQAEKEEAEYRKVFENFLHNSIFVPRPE
T1 sequence (P08069 741-1367 limits assumed): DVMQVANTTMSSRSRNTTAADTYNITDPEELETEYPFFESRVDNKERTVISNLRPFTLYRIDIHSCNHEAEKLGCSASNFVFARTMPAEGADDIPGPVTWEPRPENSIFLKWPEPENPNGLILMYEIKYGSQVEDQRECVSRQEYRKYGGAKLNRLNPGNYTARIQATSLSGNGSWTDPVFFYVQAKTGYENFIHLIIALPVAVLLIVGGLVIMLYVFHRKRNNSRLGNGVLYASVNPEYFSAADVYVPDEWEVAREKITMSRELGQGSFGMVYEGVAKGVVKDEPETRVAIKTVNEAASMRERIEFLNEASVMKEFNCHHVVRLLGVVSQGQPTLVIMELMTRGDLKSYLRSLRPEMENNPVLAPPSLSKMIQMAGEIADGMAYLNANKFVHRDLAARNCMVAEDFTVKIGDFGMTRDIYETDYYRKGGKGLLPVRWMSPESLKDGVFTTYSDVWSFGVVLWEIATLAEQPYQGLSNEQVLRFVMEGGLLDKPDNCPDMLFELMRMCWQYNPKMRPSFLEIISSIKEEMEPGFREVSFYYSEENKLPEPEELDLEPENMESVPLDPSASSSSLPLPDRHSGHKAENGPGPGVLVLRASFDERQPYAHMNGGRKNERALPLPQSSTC

[2] = molecular target: Cyclin-dependent kinase 2 (Homo sapiens, UniProt P24941); experiment: Inhibition of CDK2
[3] = molecular target: T1, Insulin-like growth factor 1 receptor; experiment: Inhibition of IGF1R
[4] = Volume of distribution at steady state in nude mouse at 4 umol/kg, iv and 10 umol/kg, po; assay type: ADME, organism-based; details: in vivo, read-out: Vdss
[5] = Terminal half life in Han Wistar rat at 4 umol/kg, iv and 10 umol/kg, po; assay type: ADME, organism-based; details: in vivo, read-out: beta t1/2 (converted)
Procedure, shortened: (§1)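 Male Han Wistar rats, each given an intravenous dose and a separate oral dose; parameters derived from the plasma concentration profiles.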

[6] = Plasma clearance in Han Wistar rat at 4 umol/kg, iv and 10 umol/kg, po; assay type: ADME, organism-based; procedure, shortened: as §1
[7] = molecular target: T2, Insulin receptor (Homo sapiens, UniProt P06213); experiment: Inhibition of insulin-induced autophosphorylation of human insulin receptor expressed in CHO cells; assay type: cell-based
T2 sequence (P06213 28-758 limits assumed): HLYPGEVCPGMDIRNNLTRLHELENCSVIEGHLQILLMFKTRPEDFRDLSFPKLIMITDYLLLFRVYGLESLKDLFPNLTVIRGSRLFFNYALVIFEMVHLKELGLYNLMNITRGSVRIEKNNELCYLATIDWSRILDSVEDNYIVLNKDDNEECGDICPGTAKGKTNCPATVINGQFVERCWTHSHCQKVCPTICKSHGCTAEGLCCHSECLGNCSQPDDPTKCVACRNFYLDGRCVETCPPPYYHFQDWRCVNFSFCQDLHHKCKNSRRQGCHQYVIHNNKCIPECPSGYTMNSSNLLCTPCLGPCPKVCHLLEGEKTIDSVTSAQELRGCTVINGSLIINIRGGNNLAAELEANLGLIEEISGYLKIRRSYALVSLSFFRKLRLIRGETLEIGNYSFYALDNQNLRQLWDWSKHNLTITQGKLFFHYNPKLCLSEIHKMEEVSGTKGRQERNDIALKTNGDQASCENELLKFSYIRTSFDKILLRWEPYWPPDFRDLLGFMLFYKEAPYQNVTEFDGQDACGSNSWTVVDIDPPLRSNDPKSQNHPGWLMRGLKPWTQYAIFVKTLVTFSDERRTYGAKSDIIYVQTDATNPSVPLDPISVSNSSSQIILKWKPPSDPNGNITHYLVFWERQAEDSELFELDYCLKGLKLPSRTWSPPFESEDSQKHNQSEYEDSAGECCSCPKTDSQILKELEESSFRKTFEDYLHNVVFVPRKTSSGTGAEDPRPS
T2 sequence (P06213 763-1382 limits assumed): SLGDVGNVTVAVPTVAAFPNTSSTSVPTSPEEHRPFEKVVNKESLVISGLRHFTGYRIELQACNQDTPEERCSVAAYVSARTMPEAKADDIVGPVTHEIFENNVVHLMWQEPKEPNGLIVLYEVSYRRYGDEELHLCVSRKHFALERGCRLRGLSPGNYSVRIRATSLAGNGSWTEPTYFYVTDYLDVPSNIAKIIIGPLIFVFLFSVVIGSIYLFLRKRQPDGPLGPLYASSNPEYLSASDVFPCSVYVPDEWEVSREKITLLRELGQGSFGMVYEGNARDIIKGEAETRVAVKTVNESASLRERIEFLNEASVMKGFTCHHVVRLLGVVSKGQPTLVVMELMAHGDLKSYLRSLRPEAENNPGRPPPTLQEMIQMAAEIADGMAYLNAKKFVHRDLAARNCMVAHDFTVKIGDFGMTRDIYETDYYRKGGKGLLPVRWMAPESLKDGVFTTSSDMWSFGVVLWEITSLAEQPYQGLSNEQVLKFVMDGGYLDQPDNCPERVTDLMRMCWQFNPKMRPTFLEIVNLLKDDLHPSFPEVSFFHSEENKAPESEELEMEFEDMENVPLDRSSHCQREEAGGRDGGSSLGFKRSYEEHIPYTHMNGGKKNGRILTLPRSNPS
Procedure, shortened: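 CHO cells transfected with the human insulin receptor gene, stimulated with insulin; the read-out is inhibition of receptor auto-phosphorylation.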

[8] = molecular target: T3, Mitogen-activated protein kinase 15 (Homo sapiens) (UniProt Q8TD08); experiment: Inhibition of ERK8 at 1 uM
T3 sequence (whole entry): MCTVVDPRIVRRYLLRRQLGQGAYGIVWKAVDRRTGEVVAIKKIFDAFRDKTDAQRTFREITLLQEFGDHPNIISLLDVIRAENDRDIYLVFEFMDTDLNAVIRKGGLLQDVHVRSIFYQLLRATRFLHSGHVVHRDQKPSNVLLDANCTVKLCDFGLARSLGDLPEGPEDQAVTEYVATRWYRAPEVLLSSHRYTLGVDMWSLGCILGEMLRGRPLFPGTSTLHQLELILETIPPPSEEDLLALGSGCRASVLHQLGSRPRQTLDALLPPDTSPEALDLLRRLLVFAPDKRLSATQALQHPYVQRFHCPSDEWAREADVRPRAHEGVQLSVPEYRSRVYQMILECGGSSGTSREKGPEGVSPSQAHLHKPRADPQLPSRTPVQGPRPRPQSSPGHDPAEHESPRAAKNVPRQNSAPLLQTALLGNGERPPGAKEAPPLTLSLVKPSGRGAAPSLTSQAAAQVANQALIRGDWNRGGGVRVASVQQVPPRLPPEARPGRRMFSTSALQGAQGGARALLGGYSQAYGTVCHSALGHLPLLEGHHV

[9] = molecular target: Mitogen-activated protein kinase 9 (Homo sapiens) (UniProt P45984); experiment: Inhibition of JNK2 at 1 uM
Chain of Mitogen-activated protein kinase 9 (Homo sapiens) (P45984 whole entry, looked up): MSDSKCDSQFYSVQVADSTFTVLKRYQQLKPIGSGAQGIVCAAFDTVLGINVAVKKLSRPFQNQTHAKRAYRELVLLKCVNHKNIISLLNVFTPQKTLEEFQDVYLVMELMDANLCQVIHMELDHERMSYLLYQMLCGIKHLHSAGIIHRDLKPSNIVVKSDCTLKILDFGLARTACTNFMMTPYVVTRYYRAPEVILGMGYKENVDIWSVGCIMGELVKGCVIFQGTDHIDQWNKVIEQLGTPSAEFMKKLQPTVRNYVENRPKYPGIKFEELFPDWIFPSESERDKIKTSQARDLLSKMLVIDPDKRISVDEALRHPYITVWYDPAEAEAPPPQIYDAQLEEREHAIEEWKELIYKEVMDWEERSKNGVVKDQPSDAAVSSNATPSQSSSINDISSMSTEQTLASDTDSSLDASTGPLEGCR

[10] = Plasma clearance in Beagle dog at 0.8 umol/kg, iv and 10 umol/kg, po; assay type: ADME, organism-based, Canis lupus familiaris
Procedure, shortened: (§2)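 Values are means from two beagle dogs, one male and one female, each given an intravenous dose and an oral dose.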

[11] = Intrinsic clearance in mouse hepatocytes assessed per 10^6 cells; assay type: ADME, cell-based, Liver, Hepatocyte
[12] = Oral bioavailability in Beagle dog at 10 umol/kg; assay type: ADME, organism-based, Canis lupus familiaris; details: in vivo; procedure, shortened: as §2
[13] = Intrinsic clearance in dog hepatocytes assessed per 10^6 cells; assay type: ADME, cell-based, Canis lupus familiaris, Liver, Hepatocyte
[14] = molecular target: T2, Insulin receptor; experiment: Inhibition of insulin receptor
[15] = Intrinsic clearance in rat hepatocytes assessed per 10^6 cells; assay type: ADME, cell-based, Liver, Hepatocyte
[16] = Plasma clearance in nude mouse at 4 umol/kg, iv and 10 umol/kg, po; assay type: ADME, organism-based
[17] = Terminal half life in Beagle dog at 0.8 umol/kg, iv and 10 umol/kg, po; assay type: ADME, organism-based, Canis lupus familiaris; details: in vivo, read-out: beta t1/2 (converted); procedure, shortened: as §2
[18] = Volume of distribution at steady state in Han Wistar rat at 4 umol/kg, iv and 10 umol/kg, po; assay type: ADME, organism-based; details: in vivo, read-out: Vdss; procedure, shortened: as §1
[19] = Terminal half life in nude mouse at 4 umol/kg, iv and 10 umol/kg, po; assay type: ADME, organism-based; details: in vivo, read-out: beta t1/2 (converted)
[20] = Volume of distribution at steady state in Beagle dog at 0.8 umol/kg, iv and 10 umol/kg, po; assay type: ADME, organism-based, Canis lupus familiaris; details: in vivo, read-out: Vdss; procedure, shortened: as §2
[21] = Intrinsic clearance in human hepatocytes assessed per 10^6 cells; assay type: ADME, cell-based, Liver, Hepatocyte
[22] = Oral bioavailability in nude mouse at 10 umol/kg; assay type: ADME, organism-based; details: in vivo
[23] = molecular target: Mitogen-activated protein kinase 8 (Homo sapiens) (UniProt P45983); experiment: Inhibition of JNK1 at 1 uM
Chain of Mitogen-activated protein kinase 8 (Homo sapiens) (P45983 whole entry): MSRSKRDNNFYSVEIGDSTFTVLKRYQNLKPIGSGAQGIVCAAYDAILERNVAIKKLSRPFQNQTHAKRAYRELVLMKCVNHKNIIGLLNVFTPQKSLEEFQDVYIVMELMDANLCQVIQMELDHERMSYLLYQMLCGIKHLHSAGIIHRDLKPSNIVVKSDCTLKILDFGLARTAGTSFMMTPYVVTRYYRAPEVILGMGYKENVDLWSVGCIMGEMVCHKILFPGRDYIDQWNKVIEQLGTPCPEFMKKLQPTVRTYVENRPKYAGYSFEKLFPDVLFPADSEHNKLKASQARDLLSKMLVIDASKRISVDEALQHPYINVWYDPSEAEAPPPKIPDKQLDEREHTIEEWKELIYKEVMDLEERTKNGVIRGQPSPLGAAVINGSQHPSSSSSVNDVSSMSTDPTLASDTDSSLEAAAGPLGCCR

[24] = Oral bioavailability in Han Wistar rat at 10 umol/kg; assay type: ADME, organism-based; details: in vivo

SMILES: COc1cc(N2CCN(C(C)=O)CC2)ccc1Nc1ncc(C#N)c(-c2cnc3ccccn23)n1
IC50 [1]: 0.17 µM
IC50 [2]: 27 µM

SMILES: COc1cc(N2CCN(C(C)=O)CC2)ccc1Nc1ncc(OC)c(-c2cnc3ccccn23)n1
IC50 [1]: 0.19 µM
IC50 [2]: 53 µM

SMILES: COc1cc(N2CCN(C(C)=O)CC2)ccc1Nc1nccc(-c2cnc3ccccn23)n1
IC50 [1]: 1.34 µM
IC50 [2]: > 100 µM
IC50 [3]: 0.45 µM

SMILES: COc1cc(N2CCN(C(C)=O)CC2)ccc1Nc1ncc(C(F)(F)F)c(-c2cnc3ccccn23)n1
IC50 [2]: 16 µM

Stronger by IC50 [2], values ahead:

IC50 [1]: 0.009 µM
IC50 [2]: 1.1 µM
IC50 [3]: 0.003 µM
SMILES: COc1cc(N2CCN(C(C)=O)CC2)ccc1Nc1ncc(Br)c(-c2cnc3ccccn23)n1

Vd [4]: 0.8 L/kg
half-life [5]: 4.6 h
clearance [6]: 6.5 mL/min/kg
IC50 [7]: 0.012 µM
inhibition [9]: > 80%
clearance [10]: 4.7 mL/min/kg
hepatocyte CLint [11]: 32 µL/min/1e6 cells
bioavailability [12]: 30%
hepatocyte CLint [13]: 6.7 µL/min/1e6 cells
IC50 [14]: 0.009 µM
hepatocyte CLint [15]: 15 µL/min/1e6 cells
clearance [16]: 15 mL/min/kg
half-life [17]: 5.5 h
Vd [18]: 0.7 L/kg
IC50 [2]: 1.1 µM
half-life [19]: 0.9 h
Vd [20]: 1.9 L/kg
hepatocyte CLint [21]: 6.9 µL/min/1e6 cells
bioavailability [22]: 36%
inhibition [23]: > 80%
bioavailability [24]: 49%
SMILES: COc1cc(N2CCN(C(C)=O)CC2)ccc1Nc1ncc(Cl)c(-c2cnc3ccccn23)n1
inhibition [8]: > 80%

IC50 [1]: 0.092 µM
IC50 [2]: 10 µM
SMILES: COc1cc(N2CCN(C(C)=O)CC2)ccc1Nc1ncc(C)c(-c2cnc3ccccn23)n1

IC50 [2]: 0.001 µM
IC50 [3]: 1.26 µM
SMILES: NS(=O)(=O)c1ccc(Nc2nccc(-c3cnc4ccccn34)n2)cc1

IC50 [2]: 0.078 µM
IC50 [3]: 0.27 µM
SMILES: CC(=O)N1CCN(c2ccc(Nc3nccc(-c4cnc5ccccn45)n3)cc2)CC1

IC50 [1]: 0.13 µM
IC50 [2]: 2.7 µM
IC50 [3]: 0.089 µM
SMILES: COc1cc(N2CCN(C(C)=O)CC2)ccc1Nc1ncc(F)c(-c2cnc3ccccn23)n1
